ChEMBL document CHEMBL3862036, “Biphenyl Pyridazinone Derivatives as Inhaled PDE4 Inhibitors: Structural Biology and Structure-Activity Relationships” (J Med Chem, 2016)

Key:
Adenosine receptor A2b = biological target: T1, Adenosine receptor A2b (Homo sapiens, UniProt P29275); assay: Antagonist activity at adenosine A2b receptor (unknown origin)
T1 sequence (P29275 whole entry): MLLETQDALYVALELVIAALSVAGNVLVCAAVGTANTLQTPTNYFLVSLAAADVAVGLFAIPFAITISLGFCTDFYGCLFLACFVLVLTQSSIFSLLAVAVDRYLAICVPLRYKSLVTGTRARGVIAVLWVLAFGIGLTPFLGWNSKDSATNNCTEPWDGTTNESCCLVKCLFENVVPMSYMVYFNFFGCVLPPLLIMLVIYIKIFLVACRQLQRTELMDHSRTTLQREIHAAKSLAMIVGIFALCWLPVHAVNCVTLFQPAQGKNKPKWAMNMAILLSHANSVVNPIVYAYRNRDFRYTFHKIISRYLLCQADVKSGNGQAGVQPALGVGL

Rattus norvegicus [1] = assay: Anti-inflammatory activity in Sprague-Dawley rat assessed as inhibition of LPS-induced neutrophilia at 10 to 1000 ug/kg, it administered as suspension with Penn-Century micro-sprayer aerosolizer dosed 18 hrs before LPS challenge and measured 22 hrs post dose; type: functional; details: inhaled or nasal
Method in brief: (§1)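 Suspensions in PBS/0.2% Tween 80 were homogenized, with lower doses made by 1:10 dilutions. 0.2 mL was given intratracheally by MicroSprayer to isoflurane-anesthetized fasted male Sprague-Dawley rats (230–280 g). At 1 or 18 h, rats received nebulized LPS (30 mL of a 1:100 PBS dilution of 100 mg/10 mL stock) over 40 min. Four hours later, BAL neutrophils were counted by flow cytometry.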

Rattus norvegicus [2] = assay: Anti-inflammatory activity in Sprague-Dawley rat assessed as inhibition of LPS-induced neutrophilia at 1000 ug/kg, it administered as suspension with Penn-Century micro-sprayer aerosolizer dosed 1 hrs before LPS challenge and measured 5 hrs post dose; type: functional; details: inhaled or nasal; method in brief: as §1
Rattus norvegicus [3] = assay: Anti-inflammatory activity in Sprague-Dawley rat assessed as inhibition of LPS-induced neutrophilia at 10 to 1000 ug/kg, it administered as dry powder with lactose carrier through Penn-Century insufflator dosed 1 hrs before LPS challenge and measured 5 hrs post dose; type: functional
Method in brief: (§2)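 Compounds were micronized, comixed with lactose, and 5 mg of the mixture was insufflated intratracheally into isoflurane-anesthetized fasted male Sprague-Dawley rats (230–280 g). LPS aerosol (30 mL of a 1:100 PBS dilution of 100 mg/10 mL stock) was nebulized for 40 min at 1 or 18 h post-dose. BAL was taken 4 h later and neutrophils counted by flow cytometry. Controls: lactose alone, lactose+LPS, fluticasone (10% in lactose).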

Adenosine receptor A2a = Adenosine receptor A2a (Homo sapiens, UniProt P29274); assay: Antagonist activity at adenosine A2a receptor (unknown origin)
Chain of Adenosine receptor A2a (P29274 whole entry): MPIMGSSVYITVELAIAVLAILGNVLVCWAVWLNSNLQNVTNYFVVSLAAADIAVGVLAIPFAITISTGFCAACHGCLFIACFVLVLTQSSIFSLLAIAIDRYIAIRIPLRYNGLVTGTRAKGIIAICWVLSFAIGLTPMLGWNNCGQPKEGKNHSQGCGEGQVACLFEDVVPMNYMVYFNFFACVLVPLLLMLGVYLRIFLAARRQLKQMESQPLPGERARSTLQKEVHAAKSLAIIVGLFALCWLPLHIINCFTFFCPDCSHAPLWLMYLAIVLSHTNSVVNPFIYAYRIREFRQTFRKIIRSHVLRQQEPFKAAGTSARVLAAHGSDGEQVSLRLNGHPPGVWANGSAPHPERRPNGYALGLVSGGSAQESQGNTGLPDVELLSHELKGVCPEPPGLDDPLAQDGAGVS

Rattus norvegicus [4] = assay: Anti-inflammatory activity in Sprague-Dawley rat assessed as inhibition of LPS-induced neutrophilia at 10 to 1000 ug/kg, it administered as suspension with Penn-Century micro-sprayer aerosolizer dosed 1 hrs before LPS challenge and measured 5 hrs post dose; type: functional; details: inhaled or nasal; method in brief: as §1
[5] = Inhibition of PDE4 in PBMC (unknown origin) assessed as reduction in LPS-induced TNFalpha production incubated for 24 hrs by ELISA; details: Homo sapiens
[6] = Inhibition of PDE4 in human whole blood assessed as reduction in LPS-induced TNFalpha production incubated for 24 hrs by ELISA; type: tissue-based
Method in brief: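 Human whole blood was preincubated with LPS (final 1 μg/mL) for 10 min at 37 °C with rocking. 200 μL was added to wells holding increasing inhibitor concentrations in 100% DMSO. Plates were incubated 24 h at 37 °C under agitation, then placed on ice, diluted with PBS and centrifuged at 800g, 4 °C, for 15 min before TNF-α measurement.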

Rattus norvegicus [7] = assay: Anti-inflammatory activity in Sprague-Dawley rat assessed as inhibition of LPS-induced neutrophilia at 6000 ug/kg, it administered as dry powder with lactose carrier through Penn-Century insufflator dosed 18 hrs before LPS challenge and measured 22 hrs post dose; type: functional; method in brief: as §2
Rattus norvegicus [8] = assay: Anti-inflammatory activity in Sprague-Dawley rat assessed as inhibition of LPS-induced neutrophilia at 1000 ug/kg, it administered as suspension with Penn-Century micro-sprayer aerosolizer dosed 18 hrs before LPS challenge and measured 22 hrs post dose; type: functional; details: inhaled or nasal; method in brief: as §1
Adenosine receptor A1 = biological target: T2, Adenosine receptor A1 (Homo sapiens, UniProt P30542); assay: Antagonist activity at adenosine A1 receptor (unknown origin)
T2 sequence (P30542 whole entry): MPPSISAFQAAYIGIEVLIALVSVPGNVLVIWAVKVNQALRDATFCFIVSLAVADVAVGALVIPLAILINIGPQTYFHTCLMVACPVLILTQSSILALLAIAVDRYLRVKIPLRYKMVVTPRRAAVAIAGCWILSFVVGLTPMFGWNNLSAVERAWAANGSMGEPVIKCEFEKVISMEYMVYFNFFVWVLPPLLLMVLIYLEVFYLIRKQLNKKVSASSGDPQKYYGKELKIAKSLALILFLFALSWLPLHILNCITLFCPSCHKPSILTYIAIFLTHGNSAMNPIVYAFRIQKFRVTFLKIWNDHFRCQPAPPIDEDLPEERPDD

Rattus norvegicus [9] = assay: Anti-inflammatory activity in Sprague-Dawley rat assessed as inhibition of LPS-induced neutrophilia at 100 ug/kg, it administered as suspension with Penn-Century micro-sprayer aerosolizer dosed 1 hrs before LPS challenge and measured 5 hrs post dose; type: functional; details: inhaled or nasal; method in brief: as §1
[10] = Basicity constant, pKB of the compound; type: physicochemical
Rattus norvegicus [11] = assay: Anti-inflammatory activity in Sprague-Dawley rat assessed as inhibition of LPS-induced neutrophilia at 100 ug/kg, it administered as suspension with Penn-Century micro-sprayer aerosolizer dosed 18 hrs before LPS challenge and measured 22 hrs post dose; type: functional; details: inhaled or nasal; method in brief: as §1
[12] = Drug metabolism in human liver S9 fraction assessed as sulfonation in presence of PAPS and UDPGA incubated for 20 mins; type: ADME, subcellular; details: read-out: Drug metabolism
[13] = Drug metabolism in human liver S9 fraction assessed as glucuronidation in presence of PAPS and UDPGA incubated for 20 mins; type: ADME, subcellular; details: read-out: Drug metabolism
Rattus norvegicus [14] = assay: Anti-inflammatory activity in Sprague-Dawley rat assessed as inhibition of LPS-induced neutrophilia at 300 ug/kg, it administered as suspension with Penn-Century micro-sprayer aerosolizer dosed 18 hrs before LPS challenge and measured 22 hrs post dose; type: functional; details: inhaled or nasal; method in brief: as §1
Rattus norvegicus [15] = assay: Anti-inflammatory activity in Sprague-Dawley rat assessed as inhibition of LPS-induced neutrophilia at 30 ug/kg, it administered as suspension with Penn-Century micro-sprayer aerosolizer dosed 18 hrs before LPS challenge and measured 22 hrs post dose; type: functional; details: inhaled or nasal; method in brief: as §1
Rattus norvegicus [16] = assay: Anti-inflammatory activity in Sprague-Dawley rat assessed as inhibition of LPS-induced neutrophilia at 10 ug/kg, it administered as suspension with Penn-Century micro-sprayer aerosolizer dosed 1 hrs before LPS challenge and measured 5 hrs post dose; type: functional; details: inhaled or nasal; method in brief: as §1
Rattus norvegicus [17] = assay: Anti-inflammatory activity in Sprague-Dawley rat assessed as inhibition of LPS-induced neutrophilia at 2000 ug/kg, it administered as dry powder with lactose carrier through Penn-Century insufflator dosed 18 hrs before LPS challenge and measured 22 hrs post dose; type: functional; method in brief: as §2
Rattus norvegicus [18] = assay: Anti-inflammatory activity in Sprague-Dawley rat assessed as inhibition of LPS-induced neutrophilia at 100 ug/kg, it administered as dry powder with lactose carrier through Penn-Century insufflator dosed 1 hrs before LPS challenge and measured 5 hrs post dose; type: functional; method in brief: as §2
Rattus norvegicus [19] = assay: Anti-inflammatory activity in Sprague-Dawley rat assessed as inhibition of LPS-induced neutrophilia at 10 ug/kg, it administered as dry powder with lactose carrier through Penn-Century insufflator dosed 18 hrs before LPS challenge and measured 22 hrs post dose; type: functional; method in brief: as §2
Rattus norvegicus [20] = assay: Anti-inflammatory activity in Sprague-Dawley rat assessed as inhibition of LPS-induced neutrophilia at 10 ug/kg, it administered as dry powder with lactose carrier through Penn-Century insufflator dosed 1 hrs before LPS challenge and measured 5 hrs post dose; type: functional; method in brief: as §2
Rattus norvegicus [21] = assay: Anti-inflammatory activity in Sprague-Dawley rat assessed as inhibition of LPS-induced neutrophilia at 100 ug/kg, it administered as dry powder with lactose carrier through Penn-Century insufflator dosed 18 hrs before LPS challenge and measured 22 hrs post dose; type: functional; method in brief: as §2
[22] = Pro-inflammatory activity in Sprague-Dawley rat assessed as induction of neutrophilia at 1000 ug/kg, it administered as dry powder with lactose carrier through Penn-Century insufflator; details: in vivo, inhaled_or_intranasal, 1 mg/kg

Row | Structure (SMILES) | IC50 (Adenosine receptor A2b) | IC50 (Adenosine receptor A2a) | ED50 (Rattus norvegicus [4]) | IC50 [5] | IC50 [6] | IC50 (Adenosine receptor A1) | inhibition in vivo at 0.1 mg/kg (Rattus norvegicus [9]) | also measured
1 | O=C(Nc1c(Cl)cncc1Cl)c1ccc(OC(F)F)c(OCC2CC2)c1 [ROFLUMILAST] | > 1000 nM | > 1000 nM | 0.126 mg/kg | 4 nM | 36 nM | > 1000 nM |  | ED50 (Rattus norvegicus [1]): > 1 mg/kg; inhibition in vivo at 1 mg/kg (Rattus norvegicus [2]): 80%; ED50 (Rattus norvegicus [3]): 0.204 mg/kg; inhibition in vivo at 6 mg/kg (Rattus norvegicus [7]): 37%; inhibition in vivo at 1 mg/kg (Rattus norvegicus [8]): 24%
2 | CCn1nc(-c2cccc(-c3cccc(C(=O)NCCN4CCNCC4)c3)c2)cc(NC(=O)Nc2c(Cl)cncc2Cl)c1=O |  | 9 nM |  | 0.34 nM | 125 nM | 2 nM | 62% | pKb [10]: 9.8; inhibition in vivo at 0.1 mg/kg (Rattus norvegicus [11]): 40%
3 | CCn1nc(-c2cccc(-c3ccc(O)cc3)c2)cc(NC(=O)Nc2c(Cl)cncc2Cl)c1=O |  |  |  | 0.9 nM | 117 nM |  |  | metabolised at 20 min [12]: 0.3%; metabolised at 20 min [13]: 2%
4 | CCn1nc(-c2cccc(-c3cc(C(=O)NCCCN(C)C)cc(C(=O)OC)c3)c2)cc(NC(=O)Nc2c(Cl)cncc2Cl)c1=O | > 1000 nM | > 1000 nM |  | 0.05 nM |  | 71 nM | 64% | inhibition in vivo at 0.3 mg/kg (Rattus norvegicus [14]): 26%; inhibition in vivo at 0.03 mg/kg (Rattus norvegicus [15]): 30%; inhibition in vivo at 0.01 mg/kg (Rattus norvegicus [16]): 52%
5 | CCn1nc(-c2cccc(-c3cccc(O)c3)c2)cc(NC(=O)Nc2c(Cl)cncc2Cl)c1=O | 172 nM | 168 nM | 0.416 mg/kg | 0.7 nM | 95 nM | 87 nM |  | metabolised at 20 min [12]: 3%; ED50 (Rattus norvegicus [3]): 0.551 mg/kg; inhibition in vivo at 1 mg/kg (Rattus norvegicus [8]): 0%; metabolised at 20 min [13]: 21%; inhibition in vivo at 2 mg/kg (Rattus norvegicus [17]): 7%
6 | CCn1nc(-c2cccc(-c3ccc(CC(=O)NCCN4CCCCC4)cc3)c2)cc(NC(=O)Nc2c(Cl)cncc2Cl)c1=O | 90 nM | 105 nM | 0.089 mg/kg | 0.52 nM | 374 nM | 31 nM |  | inhibition in vivo at 0.1 mg/kg (Rattus norvegicus [18]): 42%; inhibition in vivo at 0.3 mg/kg (Rattus norvegicus [14]): 47%; inhibition in vivo at 0.01 mg/kg (Rattus norvegicus [19]): 42%; inhibition in vivo at 0.01 mg/kg (Rattus norvegicus [20]): 48%; inhibition in vivo at 0.1 mg/kg (Rattus norvegicus [11]): 48%; inhibition in vivo at 0.1 mg/kg (Rattus norvegicus [21]): 39%
7 | CCn1nc(-c2cccc(-c3cccc(C(=O)NCCN4CCCCC4)c3)c2)cc(NC(=O)Nc2c(Cl)cncc2Cl)c1=O | 169 nM | 22 nM |  | 0.43 nM | 81 nM | 6 nM | 66% | fold change (FC) [22]: 1.1; pKb [10]: 11.2
